Results taken from ChEMBL document CHEMBL1145795, “Design, synthesis, and evaluation of analogues of 3,3,3-trifluoro-2-hydroxy-2-phenyl-propionamide as orally available general anesthetics” (J Med Chem, 2003).
Active and inactive are the calls of the source. The rule behind the calls is not given here.

Assays:
Rattus norvegicus [1] = assay: Compound was tested for blood pressure in rat at dose 60 mg/kg administered intraperitoneally; type: functional; details: route intraperitoneal
How it was run: (§1)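 Rats were isoflurane-induced, intubated and ventilated, with femoral arterial and venous lines and normothermia. Baseline MAC was taken by tail clamp for 1 min, stepping isoflurane by 0.1% with 12–15 min equilibration. MAC was the midpoint between movement and no movement. The compound (60 mg/kg) was sonicated in 3 mL peanut oil and given ip. MAC was redetermined at 30 min and 1 h. Blood pressure was recorded; values are given as mean ± SEM.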

Rattus norvegicus [2] = assay: Compound was tested for minimum alveolar concentration in rat at dose 60 mg/kg administered intraperitoneally; type: functional; details: route intraperitoneal; how it was run: as §1
[3] = target: T1, Sodium channel protein type 4 subunit alpha (Homo sapiens, UniProt P35499); assay: Inhibition of sodium channels through tonic blockade; type: functional
T1 sequence (P35499 whole entry): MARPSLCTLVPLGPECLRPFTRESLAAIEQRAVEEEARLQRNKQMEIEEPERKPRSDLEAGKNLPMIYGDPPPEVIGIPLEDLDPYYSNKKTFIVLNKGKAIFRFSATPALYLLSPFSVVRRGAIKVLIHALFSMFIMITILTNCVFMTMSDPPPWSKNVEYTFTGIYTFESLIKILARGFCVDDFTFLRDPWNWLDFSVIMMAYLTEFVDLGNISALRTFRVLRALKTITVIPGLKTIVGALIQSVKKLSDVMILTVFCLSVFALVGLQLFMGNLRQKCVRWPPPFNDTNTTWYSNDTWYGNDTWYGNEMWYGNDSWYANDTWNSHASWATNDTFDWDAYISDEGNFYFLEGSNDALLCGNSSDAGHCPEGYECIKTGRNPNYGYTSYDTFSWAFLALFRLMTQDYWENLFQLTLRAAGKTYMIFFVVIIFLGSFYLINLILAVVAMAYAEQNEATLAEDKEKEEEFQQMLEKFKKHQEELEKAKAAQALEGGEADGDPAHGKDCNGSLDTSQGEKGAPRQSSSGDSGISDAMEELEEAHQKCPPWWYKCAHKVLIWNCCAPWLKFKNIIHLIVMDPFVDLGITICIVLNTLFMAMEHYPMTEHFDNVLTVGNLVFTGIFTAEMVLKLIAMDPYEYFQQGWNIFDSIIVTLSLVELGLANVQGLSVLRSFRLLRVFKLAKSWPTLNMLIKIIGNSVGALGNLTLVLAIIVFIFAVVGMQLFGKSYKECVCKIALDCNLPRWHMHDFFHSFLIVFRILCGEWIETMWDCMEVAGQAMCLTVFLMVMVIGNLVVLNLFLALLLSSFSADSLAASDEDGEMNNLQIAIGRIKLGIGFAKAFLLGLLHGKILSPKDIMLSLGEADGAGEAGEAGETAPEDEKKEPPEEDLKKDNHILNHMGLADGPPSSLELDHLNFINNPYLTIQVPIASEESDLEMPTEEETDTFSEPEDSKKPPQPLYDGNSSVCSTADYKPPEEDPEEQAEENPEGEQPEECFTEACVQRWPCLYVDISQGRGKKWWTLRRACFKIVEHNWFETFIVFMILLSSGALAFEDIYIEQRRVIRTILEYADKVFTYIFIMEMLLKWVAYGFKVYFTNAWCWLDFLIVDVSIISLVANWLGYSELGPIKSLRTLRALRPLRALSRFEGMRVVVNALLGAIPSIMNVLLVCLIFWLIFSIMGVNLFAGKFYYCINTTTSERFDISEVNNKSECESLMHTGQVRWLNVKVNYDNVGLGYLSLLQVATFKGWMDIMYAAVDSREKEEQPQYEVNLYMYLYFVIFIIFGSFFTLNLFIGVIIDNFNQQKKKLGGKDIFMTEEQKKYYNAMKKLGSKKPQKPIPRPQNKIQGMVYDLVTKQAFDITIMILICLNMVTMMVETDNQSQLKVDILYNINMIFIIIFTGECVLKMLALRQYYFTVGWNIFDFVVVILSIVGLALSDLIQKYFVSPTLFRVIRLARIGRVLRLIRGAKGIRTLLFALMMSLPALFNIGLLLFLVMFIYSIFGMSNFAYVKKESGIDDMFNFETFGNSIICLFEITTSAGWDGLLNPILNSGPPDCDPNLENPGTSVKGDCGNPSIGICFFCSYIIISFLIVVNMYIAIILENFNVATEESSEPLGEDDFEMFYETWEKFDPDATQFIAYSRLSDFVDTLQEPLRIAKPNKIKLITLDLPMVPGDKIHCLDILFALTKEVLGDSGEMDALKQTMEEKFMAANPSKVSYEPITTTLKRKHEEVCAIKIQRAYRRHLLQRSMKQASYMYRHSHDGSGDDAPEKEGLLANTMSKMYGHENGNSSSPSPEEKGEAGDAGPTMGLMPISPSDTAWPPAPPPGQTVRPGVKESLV

[4] = target: T1, Sodium channel protein type 4 subunit alpha; assay: Inhibition of sodium channels through phasic blockade; type: functional
Rattus norvegicus [5] = species on record: Rattus norvegicus; assay: Compound was tested for anticonvulsant activity against maximal electroshock in rat; type: functional
How it was run: (§2)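 NINDS ADD Phase II quantification with oral dosing. […] Therapeutic index is rotarod TD50 divided by the MES or scMET ED50.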

Rattus norvegicus [6] = assay: Compound was tested for anticonvulsant activity against subcutaneous metrazole in rat; type: functional; details: sc; how it was run: as §2
Rattus norvegicus [7] = species on record: Rattus norvegicus; assay: Compound was tested for anticonvulsant activity by measuring the therapeutic index by maximal electroshock in rat; type: functional; how it was run: as §2
Rattus norvegicus [8] = species on record: Rattus norvegicus; assay: Compound was tested for anticonvulsant activity using rotarod method in rat; type: functional; how it was run: as §2
Mus musculus [9] = assay: Compound was tested for anticonvulsant activity against subcutaneous metrazole at dose 100 mg/kg in time 4 hr in mice administered subcutaneously; type: functional
How it was run: (§3)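 Run by the NINDS ADD program in mice, challenged with maximal electroshock or subcutaneous metrazol at 0.5 h and 4 h after dosing. Protection is scored per animal (e.g. […], 5 for scMet at 100 mg/kg).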

Mus musculus [10] = assay: Compound was tested for anticonvulsant activity against subcutaneous metrazole at dose 30 mg/kg in time 0.5 hr in mice administered subcutaneously; type: functional; how it was run: as §3
Rattus norvegicus [11] = assay: Compound was tested for anticonvulsant activity by measuring the therapeutic index by subcutaneous metrazole in rat; type: functional; how it was run: as §2
Rattus norvegicus [12] = assay: Compound was tested for isoflurane minimum alveolar concentration in rat at dose 60 mg/kg administered intraperitoneally; type: functional; details: route intraperitoneal; how it was run: as §1
Mus musculus [13] = assay: Compound was tested for anticonvulsant activity using rotarod method at dose 100 mg/kg in time 4 hr in mice administered subcutaneously; type: functional; details: route subcutaneous
How it was run: (§4)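 NINDS ADD rotarod neurotoxicity screen in mice at 0.5 h and 4 h post-dose. The score is inability to grasp the rotating rod; loss of righting reflex after falling was also noted.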

Mus musculus [14] = assay: Compound was tested for anticonvulsant activity against maximal electroshock at dose 30 mg/kg in time 4 hr in mice administered subcutaneously; type: functional; details: route subcutaneous; how it was run: as §3
Mus musculus [15] = assay: Compound was tested for anticonvulsant activity against maximal electroshock at dose 100 mg/kg in time 0.5 hr in mice administered subcutaneously; type: functional; details: route subcutaneous; how it was run: as §3
Mus musculus [16] = assay: Compound was tested for anticonvulsant activity against subcutaneous metrazole at dose 100 mg/kg in time 0.5 hr in mice administered subcutaneously; type: functional; how it was run: as §3
Mus musculus [17] = assay: Compound was tested for anticonvulsant activity against maximal electroshock at dose 100 mg/kg in time 4 hr in mice administered subcutaneously; type: functional; details: route subcutaneous; how it was run: as §3
Mus musculus [18] = assay: Compound was tested for anticonvulsant activity using rotarod method at dose 300 mg/kg in time 4 hr in mice administered subcutaneously; type: functional; details: route subcutaneous; how it was run: as §4
Mus musculus [19] = assay: Compound was tested for anticonvulsant activity against maximal electroshock at dose 30 mg/kg in time 0.5 hr in mice administered subcutaneously; type: functional; details: route subcutaneous; how it was run: as §3
Mus musculus [20] = assay: Compound was tested for anticonvulsant activity using rotarod method at dose 100 mg/kg in time 0.5 hr in mice administered subcutaneously; type: functional; details: route subcutaneous; how it was run: as §4
HEK293 [21] = assay: Effect on HEK293 cells co-expressing voltage-gated Na+ channel rNav 1.3 and beta-3 at 100 uM; NE=No effect; type: functional, cell-based
How it was run: (§5)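 rNaV1.3 coexpressed with β3 in HEK293 cells (and Xenopus oocytes), exposed to 10 µM or 100 µM and assessed for Na+ channel block.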

Mus musculus [22] = assay: Compound was tested for anticonvulsant activity against subcutaneous metrazole at dose 300 mg/kg in time 4 hr in mice administered subcutaneously; type: functional; how it was run: as §3
[23] = target: Gamma-aminobutyric acid receptor subunit gamma-1 (Rattus norvegicus) (UniProt P23574); assay: Enhanced 10 uM GABA-A receptor currents in rat hippocampal neurons; NE=no effect; type: functional, tissue-based; details: Hippocampus
Chain of Gamma-aminobutyric acid receptor subunit gamma-1 (Rattus norvegicus) (P23574 whole entry): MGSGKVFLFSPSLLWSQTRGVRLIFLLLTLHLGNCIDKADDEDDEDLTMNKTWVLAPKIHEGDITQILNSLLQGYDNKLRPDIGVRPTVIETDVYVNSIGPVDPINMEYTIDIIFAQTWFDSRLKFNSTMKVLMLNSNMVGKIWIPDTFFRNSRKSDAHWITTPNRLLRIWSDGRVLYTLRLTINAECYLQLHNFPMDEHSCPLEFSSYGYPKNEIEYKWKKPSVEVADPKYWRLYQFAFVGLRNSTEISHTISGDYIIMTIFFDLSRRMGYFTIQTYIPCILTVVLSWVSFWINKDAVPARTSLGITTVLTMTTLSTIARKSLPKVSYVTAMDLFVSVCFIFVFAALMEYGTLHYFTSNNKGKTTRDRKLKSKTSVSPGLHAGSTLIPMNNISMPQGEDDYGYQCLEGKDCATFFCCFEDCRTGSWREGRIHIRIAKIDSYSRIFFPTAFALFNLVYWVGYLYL
How it was run: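 Peak current is expressed as percent of the GABA-alone control. Concentration–response was fitted to a four-parameter logistic; values are given as mean ± SEM.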

Mus musculus [24] = assay: Compound was tested for anticonvulsant activity using rotarod method at dose 300 mg/kg in time 0.5 hr in mice administered subcutaneously; type: functional; details: route subcutaneous; how it was run: as §4
HEK293 [25] = assay: Effect on HEK293 cells co-expressing voltage-gated Na+ channel rNav 1.3 and beta-3 at 10 uM; NE=No effect; type: functional, cell-based; how it was run: as §5
Mus musculus [26] = assay: Compound was tested for anticonvulsant activity against subcutaneous metrazole at dose 30 mg/kg in time 4 hr in mice administered subcutaneously; type: functional; how it was run: as §3
Mus musculus [27] = assay: Compound was tested for anticonvulsant activity against maximal electroshock at dose 300 mg/kg in time 0.5 hr in mice administered subcutaneously; type: functional; details: route subcutaneous; how it was run: as §3
HEK293 [28] = assay: Inhibition of rat TASK-1 and TASK-3-leak K+ channels expressed in HEK293 cells at 100 uM; NE denotes no effects; type: functional, cell-based
Mus musculus [29] = assay: Compound was tested for anticonvulsant activity against subcutaneous metrazole at dose 300 mg/kg in time 0.5 hr in mice administered subcutaneously; type: functional; how it was run: as §3
[30] = target: Protein kinase C (PKC) (Homo sapiens) (UniProt O94806+P41743+P17252+P05129+Q05655+P05771+Q05513+Q02156+P24723+Q15139+Q04759); assay: Inhibition of protein kinase C at 100 uM; NE=no effect; type: protein assay
Mus musculus [31] = assay: Compound was tested for anticonvulsant activity against maximal electroshock at dose 300 mg/kg in time 4 hr in mice administered subcutaneously; type: functional; details: route subcutaneous; how it was run: as §3

## NC(=O)C(OCc1ccccc1)(c1ccccc1)C(F)(F)F (stereo not given)
Rattus norvegicus [1]
  Mean blood pressure: 121 mmHg
Rattus norvegicus [2]
  MAC reduction: -4.4%

## CNC1(c2ccccc2Cl)CCCCC1=O (stereo not given) [KETAMINE]
[3]
  IC50: 800 µM
[4]
  IC50: 2.3 mM

## NC(=O)C(O)(Cc1ccccc1)C(F)(F)F (stereo not given)
Rattus norvegicus [1]
  Mean blood pressure: 111 mmHg
Rattus norvegicus [2]
  MAC reduction: 0%

## NCC(O)(c1ccccc1)C(F)(F)F (stereo not given)
Rattus norvegicus [1]
  Mean blood pressure: 116 mmHg
Rattus norvegicus [2]
  MAC reduction: -6.5%

## NC(=O)C(O)(CC(F)(F)F)c1ccccc1 (stereo not given)
Rattus norvegicus [1]
  Mean blood pressure: 107 mmHg
Rattus norvegicus [2]
  MAC reduction: -11%

## O=C(O)C(O)(c1ccccc1)C(F)(F)F (stereo not given)
Rattus norvegicus [1]
  Mean blood pressure: 116 mmHg
Rattus norvegicus [2]
  MAC reduction: -9.1%

## O=C1NC(=O)C(c2ccccc2)(c2ccccc2)N1 [PHENYTOIN]
Rattus norvegicus [5]
  ED50: 9.5 mg/kg
Rattus norvegicus [6]
  ED50: > 300 mg/kg
Rattus norvegicus [7]
  T.I.: 6.9
Rattus norvegicus [8]
  ED50: 66 mg/kg

## O=C1Nc2ccccc2C1(O)C(F)(F)F (stereo not given)
Rattus norvegicus [1]
  Mean blood pressure: 113 mmHg
Rattus norvegicus [2]
  MAC reduction: -4.3%

## CC(O)(C(N)=O)c1ccccc1 (stereo not given) [ATROLACTAMIDE]
Rattus norvegicus [1]
  Mean blood pressure: 127 mmHg
Rattus norvegicus [2]
  MAC reduction: 0%

## NC(=O)C(O)(c1ccccc1)C(F)(F)F (stereo not given)
Mus musculus [9]
  Protection: 0
Mus musculus [10]
  Protection: 0
Rattus norvegicus [11]
  T.I.: 2.6
Rattus norvegicus [12]
  Volume reduction: 34%
Mus musculus [13]
  Protection: 2
Mus musculus [14]
  Protection: 0
Mus musculus [15]
  Protection: 3
Rattus norvegicus [5]
  ED50: 9.9 mg/kg
Rattus norvegicus [1]
  Mean blood pressure: 119 mmHg
Mus musculus [16]
  Protection: 5
Rattus norvegicus [2]
  MAC reduction: -34%
Mus musculus [17]
  Protection: 3
Mus musculus [18]
  Protection: 2
Mus musculus [19]
  Protection: 0
Rattus norvegicus [6]
  ED50: 39 mg/kg
Rattus norvegicus [7]
  T.I.: 10
Mus musculus [20]
  Protection: 4
HEK293 [21]
  Activity: inactive
HEK293 [21]; Xenopus sp.
  Activity: inactive
Mus musculus [22]
  Protection: 1
[23]
  Activity: inactive
Mus musculus [24]
  Protection: 4
HEK293 [25]
  Activity: inactive
HEK293 [25]; Xenopus sp.
  Activity: inactive
Mus musculus [26]
  Protection: 0
Mus musculus [27]
  Protection: 1
HEK293 [28]
  Activity: inactive
Mus musculus [29]
  Protection: 1
[30]
  Activity: inactive
Rattus norvegicus [8]
  ED50: 100 mg/kg
Mus musculus [31]
  Protection: 1

## NC(=O)C(O)(c1ccccc1)C(F)(F)Cl (stereo not given)
Rattus norvegicus [1]
  Mean blood pressure: 81 mmHg
Rattus norvegicus [2]
  MAC reduction: -43%

## CN1C(=O)C(O)(C(F)(F)F)c2ccccc21 (stereo not given)
Rattus norvegicus [1]
  Mean blood pressure: 112 mmHg
Rattus norvegicus [2]
  MAC reduction: -4.4%
